Measurements: article PMC5808564 (ChemMedChem, 2017)
Values after ≈ are worked out from the molar mass of the structure shown.

Tests used:
IMR-90 human cells = experiment: Human cell line toxicity testing; format: cell-based; details: Homo sapiens, IMR-90, read-out: IMR90 toxicity (EC50)
[1] = molecular target: T1, human HK 4 (human glucokinase, hGlk) (Homo sapiens, UniProt P35557); experiment: Specificity assay against human glucokinase; format: biochemical; details: read-out: % hGlk inhibition (10 μM)
T1 sequence (P35557 1-465): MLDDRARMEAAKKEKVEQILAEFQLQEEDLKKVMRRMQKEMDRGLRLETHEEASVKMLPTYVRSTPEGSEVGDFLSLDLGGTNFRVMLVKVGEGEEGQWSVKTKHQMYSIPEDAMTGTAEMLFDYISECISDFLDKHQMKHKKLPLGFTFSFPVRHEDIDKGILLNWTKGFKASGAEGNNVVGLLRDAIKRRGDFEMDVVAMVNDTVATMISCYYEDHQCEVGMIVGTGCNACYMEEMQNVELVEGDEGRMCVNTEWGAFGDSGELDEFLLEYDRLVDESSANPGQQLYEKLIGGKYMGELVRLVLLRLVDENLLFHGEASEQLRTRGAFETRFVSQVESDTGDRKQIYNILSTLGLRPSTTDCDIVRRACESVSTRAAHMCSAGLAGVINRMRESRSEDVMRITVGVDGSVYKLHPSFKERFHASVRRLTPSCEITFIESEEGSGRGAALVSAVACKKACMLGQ
Procedure, shortened: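 Uses human hexokinase 4 (glucokinase; GenBank BC001890). Activity is read through a coupled reaction in which glucose-6-phosphate dehydrogenase converts the glucose-6-phosphate formed to 6-phosphogluconate. The coincident NADPH formation is followed at 340 nm.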

Histamine H2 = Histamine H2 (Homo sapiens, UniProt P25021); experiment: PanLabs LeadProfilingScreen radioligand binding; details: read-out: percent inhibition
Sequence of Histamine H2 (P25021 whole entry): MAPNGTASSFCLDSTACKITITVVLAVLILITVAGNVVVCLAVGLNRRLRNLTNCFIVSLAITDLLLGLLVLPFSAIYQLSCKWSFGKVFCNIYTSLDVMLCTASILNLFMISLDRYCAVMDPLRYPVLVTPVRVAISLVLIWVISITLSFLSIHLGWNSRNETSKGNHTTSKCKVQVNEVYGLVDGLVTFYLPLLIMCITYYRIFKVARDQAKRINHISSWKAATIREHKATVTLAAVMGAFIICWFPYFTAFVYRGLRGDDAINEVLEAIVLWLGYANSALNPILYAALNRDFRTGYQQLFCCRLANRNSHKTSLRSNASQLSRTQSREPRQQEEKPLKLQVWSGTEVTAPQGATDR
Procedure, shortened: (§1)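 Test compound screened once, at 10 μM, against a panel of mammalian targets; each run in duplicate. Values are percent inhibition at that single concentration; no IC50 determinations were made.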

[2] = molecular target: T2, Serotonin (5-hydroxytryptamine) 5-HT1A (Homo sapiens, UniProt P08908); experiment: PanLabs LeadProfilingScreen radioligand binding; details: read-out: percent inhibition
T2 sequence (P08908 1-422): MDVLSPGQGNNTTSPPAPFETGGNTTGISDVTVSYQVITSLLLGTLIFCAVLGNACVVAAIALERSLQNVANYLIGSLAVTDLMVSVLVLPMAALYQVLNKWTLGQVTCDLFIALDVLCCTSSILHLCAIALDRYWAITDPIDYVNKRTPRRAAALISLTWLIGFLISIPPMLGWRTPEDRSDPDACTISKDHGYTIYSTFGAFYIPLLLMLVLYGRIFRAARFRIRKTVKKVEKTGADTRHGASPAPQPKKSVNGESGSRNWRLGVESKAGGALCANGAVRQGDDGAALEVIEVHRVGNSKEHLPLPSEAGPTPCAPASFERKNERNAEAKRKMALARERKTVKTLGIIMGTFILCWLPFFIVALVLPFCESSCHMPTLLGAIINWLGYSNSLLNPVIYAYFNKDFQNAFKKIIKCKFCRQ
Procedure, shortened: as §1

[3] = molecular target: T3, Leukotriene, cysteinyl CysLT1 (Homo sapiens, UniProt Q9Y271); experiment: PanLabs LeadProfilingScreen radioligand binding; details: read-out: percent inhibition
T3 sequence (Q9Y271 1-337): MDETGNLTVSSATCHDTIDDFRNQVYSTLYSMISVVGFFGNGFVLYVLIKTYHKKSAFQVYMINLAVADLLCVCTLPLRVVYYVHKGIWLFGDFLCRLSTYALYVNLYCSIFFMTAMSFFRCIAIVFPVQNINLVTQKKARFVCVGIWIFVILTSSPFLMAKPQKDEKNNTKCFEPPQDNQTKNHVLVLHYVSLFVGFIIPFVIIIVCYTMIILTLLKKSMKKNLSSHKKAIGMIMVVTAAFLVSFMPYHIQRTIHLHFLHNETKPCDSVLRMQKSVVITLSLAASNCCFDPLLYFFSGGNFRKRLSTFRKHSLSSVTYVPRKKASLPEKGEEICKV
Procedure, shortened: as §1

Adrenergic α1B = molecular target: T4, Adrenergic α1B (Rattus norvegicus, UniProt P15823); experiment: PanLabs LeadProfilingScreen radioligand binding; details: read-out: percent inhibition
T4 sequence (P15823 1-515): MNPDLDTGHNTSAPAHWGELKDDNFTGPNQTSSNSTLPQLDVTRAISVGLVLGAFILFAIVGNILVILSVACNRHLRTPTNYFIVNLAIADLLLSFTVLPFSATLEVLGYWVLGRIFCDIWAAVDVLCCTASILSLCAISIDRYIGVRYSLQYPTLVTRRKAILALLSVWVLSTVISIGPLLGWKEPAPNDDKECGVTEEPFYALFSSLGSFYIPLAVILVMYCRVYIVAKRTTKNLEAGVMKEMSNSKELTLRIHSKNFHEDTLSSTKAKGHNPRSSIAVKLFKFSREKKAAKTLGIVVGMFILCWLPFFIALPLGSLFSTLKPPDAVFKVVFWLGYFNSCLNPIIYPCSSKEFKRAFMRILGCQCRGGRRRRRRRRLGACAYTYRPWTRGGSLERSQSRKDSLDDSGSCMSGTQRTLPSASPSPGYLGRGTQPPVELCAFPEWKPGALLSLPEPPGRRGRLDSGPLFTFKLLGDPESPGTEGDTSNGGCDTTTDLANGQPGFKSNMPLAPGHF
Procedure, shortened: as §1

Thyroid hormone = experiment: PanLabs LeadProfilingScreen radioligand binding; details: 10 μM, duplicate, rat
Procedure, shortened: as §1

[4] = molecular target: recombinant T. brucei hexokinase 1 (rTbHK1) (Trypanosoma brucei, UniProt Q38C42); experiment: biochemical; format: biochemical; details: compared to bromide 2
Dopamine D1 = Dopamine D1 (Homo sapiens, UniProt P21728); experiment: PanLabs LeadProfilingScreen radioligand binding; details: read-out: percent inhibition
Sequence of Dopamine D1 (P21728 whole entry): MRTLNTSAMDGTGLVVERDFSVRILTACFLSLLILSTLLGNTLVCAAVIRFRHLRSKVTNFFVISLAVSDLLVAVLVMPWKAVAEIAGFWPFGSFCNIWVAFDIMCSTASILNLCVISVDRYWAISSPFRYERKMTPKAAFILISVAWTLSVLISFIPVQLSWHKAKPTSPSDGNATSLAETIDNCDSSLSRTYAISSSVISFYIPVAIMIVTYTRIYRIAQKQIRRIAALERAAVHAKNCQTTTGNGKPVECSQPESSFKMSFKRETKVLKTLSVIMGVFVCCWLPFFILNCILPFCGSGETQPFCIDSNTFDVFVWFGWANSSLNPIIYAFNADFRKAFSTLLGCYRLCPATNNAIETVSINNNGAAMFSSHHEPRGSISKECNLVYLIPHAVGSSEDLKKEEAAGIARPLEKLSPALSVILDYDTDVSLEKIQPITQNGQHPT
Procedure, shortened: as §1

[5] = tested on: T. brucei bloodstream form (BSF) parasites (cell line 90-13, a 427 strain); experiment: microbe, parasite or virus in culture; format: cell-based, Trypanosoma brucei; details: BLD = below level of detection
[6] = molecular target: Dopamine transporter (DAT) (Homo sapiens, UniProt Q01959); experiment: PanLabs LeadProfilingScreen radioligand binding; details: read-out: percent inhibition
Sequence of Dopamine transporter (DAT) (Q01959 whole entry): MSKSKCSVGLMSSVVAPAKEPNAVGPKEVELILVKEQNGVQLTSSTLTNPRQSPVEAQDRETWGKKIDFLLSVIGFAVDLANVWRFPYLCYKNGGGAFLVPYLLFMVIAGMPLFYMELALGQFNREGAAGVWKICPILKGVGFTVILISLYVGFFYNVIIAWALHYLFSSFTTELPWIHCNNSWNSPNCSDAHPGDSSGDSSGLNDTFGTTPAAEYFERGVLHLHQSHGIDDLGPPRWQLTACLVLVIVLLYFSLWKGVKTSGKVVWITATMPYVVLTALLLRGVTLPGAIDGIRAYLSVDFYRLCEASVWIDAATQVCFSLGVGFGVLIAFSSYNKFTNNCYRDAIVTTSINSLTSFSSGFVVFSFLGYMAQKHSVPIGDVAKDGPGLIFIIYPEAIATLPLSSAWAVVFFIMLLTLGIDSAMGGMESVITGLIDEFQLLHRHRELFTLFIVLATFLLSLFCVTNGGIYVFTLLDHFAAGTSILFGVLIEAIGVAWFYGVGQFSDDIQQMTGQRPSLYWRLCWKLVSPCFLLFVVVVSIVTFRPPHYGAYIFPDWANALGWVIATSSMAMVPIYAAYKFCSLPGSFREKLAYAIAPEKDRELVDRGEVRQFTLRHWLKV
Procedure, shortened: as §1

[7] = Microsomal stability, mouse; format: in vitro ADME
Plasma stability, human = format: in vitro ADME
Plasma protein binding = format: in vitro ADME; details: mouse, mouse species
Plasma stability, mouse = format: in vitro ADME
[8] = Aqueous solubility, kinetic solubility method; details: pH 7.4
[9] = Microsomal stability, human; format: in vitro ADME
Dopamine D3 = Dopamine D3 (Homo sapiens, UniProt P35462); experiment: PanLabs LeadProfilingScreen radioligand binding; details: read-out: percent inhibition
Sequence of Dopamine D3 (P35462 whole entry): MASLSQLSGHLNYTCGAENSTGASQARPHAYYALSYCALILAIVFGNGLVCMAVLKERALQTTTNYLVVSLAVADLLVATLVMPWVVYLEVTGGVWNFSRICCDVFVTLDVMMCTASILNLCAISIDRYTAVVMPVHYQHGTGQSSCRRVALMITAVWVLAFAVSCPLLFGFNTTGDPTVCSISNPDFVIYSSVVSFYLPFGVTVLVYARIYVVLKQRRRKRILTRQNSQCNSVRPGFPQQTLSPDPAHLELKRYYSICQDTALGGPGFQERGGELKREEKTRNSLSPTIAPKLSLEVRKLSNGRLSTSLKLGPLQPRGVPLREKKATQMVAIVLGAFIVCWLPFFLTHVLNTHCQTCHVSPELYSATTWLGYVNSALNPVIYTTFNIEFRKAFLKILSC
Procedure, shortened: as §1

CC(C)(C)c1ccc(C(=O)Nc2cc(Cl)c(-c3ccccc3)cc2C(=O)O)cc1 [Compound 4f]
EC50 (IMR-90 human cells): > 25 µM
inhibition at 10 µM [1]: 35.2 ± 8.3%
inhibition at 10 µM (Histamine H2): 98%
inhibition at 10 µM [2]: 90%
inhibition at 10 µM [3]: 87%
inhibition at 10 µM (Adrenergic α1B): 53%
percent inhibition (Thyroid hormone): 65%
improvement in rTbHK1 potency [4]: 3.5 fold
inhibition at 10 µM (Dopamine D1): 57%
% T. brucei BSF growth inhibition (10 μM) ([5]; 10 μM compound, 10 µM): 95.4 ± 0.8%
inhibition at 10 µM ([5]; Trypanosoma brucei, A-427, read-out: % T. brucei BSF growth inhibition (10 μM), 10 μM compound): 95%
inhibition at 10 µM [6]: 88%
microsomal stability, % parent remaining after 1 h [7]: 55.5%
plasma stability, % parent remaining after 3 h (Plasma stability, human): 80.8%
fraction unbound (Plasma protein binding; 1 μM): 0.01
fraction unbound (Plasma protein binding; 10 μM): 0.009
plasma stability, % parent remaining after 3 h (Plasma stability, mouse): 97.4%
solubility [8]: 9.6 µM (≈ 3.92 µg/mL)
microsomal stability, % parent remaining after 1 h [9]: 46.5%
Papp (PAMPA permeability; PAMPA permeability (Pe), donor pH 6.2, acceptor pH 7.4): 1.6 ×10⁻⁶ cm/s
Papp (PAMPA permeability; pH 7.4, PAMPA permeability (Pe), donor pH 7.4, acceptor pH 7.4): 49 ×10⁻⁶ cm/s
inhibition at 10 µM (Dopamine D3): 86%
